# Sampled rows, rich in hits. Any-hit rate of the full collection: about 4.2%.
# TMEM16A act – TMEM16A chloride channel activators or potentiators, primary screen, cell-based, HTS. Anoctamin-1 (Mus musculus), Q8BHY3. HEK293 TMEM16A/YFP-H148Q/I152L, iodide quench fluorescence; stronger effect = lower value. B-score at 10 µM. hit rate 0.3% among 340,000. AID 623877, 2012;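 active = fluorescence-ratio B-score plate-corrected deviation score at least 3 library SD below zero, with starting fluorescence score within 5 deviations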;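 also: channel opened by trigger with iodide after compound preincubation; score built on the fluorescence ratio of max minus min over baseline; more negative score means more quench and so TMEM16A activation or potentiation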
# Lipid droplet – inhibitors of hepatocyte lipid droplet formation, primary screen, imaging, high-throughput imaging, BODIPY stain | AML12 mouse hepatocytes, oleate lipid droplets | hit rate 0.4% among 240,000 | inhibition, % at 6.5 µM | AID 1656, 2009;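 active = lipid droplet intensity inhibited by at least 50%, with more than 500 cells counted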
#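 Assay system: AML12 mouse liver cells | Compound dosing: One dose, 6.5 µM compound | Read-out basis: Droplet intensity reduction, % inhibition | Measured by: Fluorescence imaging, 20x objective, two fields per well | Schedule: Overnight treatment with compound plus oleate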
# UPR XBP1 act – activators of adaptive XBP1 UPR arm, primary screen, cell-based, CHO-XBP1 luciferase reporter, luminescence, uHTS; activation, % at 20 µM; IRE1-XBP1 UPR activation; percent of tunicamycin response, DMSO as zero; AID 463104, 2010; hit rate 0.33% among 330,000;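 active = versus positive control, 20 µM dose yields 30% or more activation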;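 also: 100% = tunicamycin at 10 µg/mL and 0% = DMSO only wells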
#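 Test system: CHO-XBP1 luciferase reporter cells | Buffer or medium: Serum-containing F12 medium, 10% FBS | Schedule: 6 h compound exposure at 37 °C, 5% CO2 | Detection: Steady-Glo luciferase glow luminescence, 10 min after reagent addition | Read-out basis: Activation, % of tunicamycin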
# ANO1 block – TMEM16A chloride channel inhibitors, primary screen, cell-based, HTS; Anoctamin-1 (Mus musculus), Q8BHY3; HEK293 TMEM16A/YFP iodide influx fluorescence, ionomycin; normalized B-score (activity score, 25-100; higher = stronger inhibition) at 10 µM; hit rate 1.2% among 310,000;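 active = ratio plate-corrected score three or more library SD toward inhibition, starting fluorescence score within five deviations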;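 also: score derived from kinetic fluorescence span divided by baseline fluorescence per well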
# CHOP inhibitor – inhibitors of CHOP promoter induction, primary screen, cell-based, unfolded protein response, luciferase reporter | CHO-K1 CHOP-promoter luciferase, tunicamycin-induced, 15-18 h | inhibition, % at 10 µM | hit rate 3.8% among 220,000;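 active = compounds that reduced the stress-induced luciferase reporter signal by more than about 70% of percent inhibition, limit read from the data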;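 also: 0% = tunicamycin plus vehicle and 100% = wells without tunicamycin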
# UPR CHOP act – activators of apoptotic CHOP UPR arm, primary screen, cell-based, CHO-CHOP luciferase reporter, luminescence, uHTS; UPR activation; percent of tunicamycin response over DMSO baseline; activation, % at 10 µM; hit rate 0.34% among 330,000; AID 449763, 2010;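 active = at 10 µM dose, activation of 40% or more, normalized to positive control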;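 also: 100% = tunicamycin at 10 µg/mL and 0% = DMSO alone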
#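 Material: CHO-CHOP cells, stable luciferase reporter of PERK-eIF2a-CHOP signalling; quantity: 500 reporter cells seeded per well; buffer or medium: F12 medium containing 10% fetal bovine serum; compound: one dose, 10 µM in 0.5% DMSO; incubation: 6 h compound treatment, 37 °C; measured by: Steady-Glo luciferase luminescence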
# CHOP inh conf – retest of CHOP induction inhibitors, confirmation, cell-based | inhibition, % at 10 µM | hit rate 45% among 2,100 | AID 504437, 2011 | shares compounds with CHOP inhibitor | CHO-CHOP promoter luciferase reporter, tunicamycin-induced, luminescence;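 active = mean of three repeat readings of reporter signal inhibition above a set limit, cut at about 70% in these data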;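 also: 0% = tunicamycin plus vehicle and 100% = wells lacking tunicamycin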
# * hit, by the source's call; i = inactive; ? = inconclusive; nt = no result given.
SMILES,TMEM16A act,Lipid droplet,UPR XBP1 act,ANO1 block,CHOP inhibitor,UPR CHOP act,CHOP inh conf
CC(C)OCCCNC(=O)c1c(N)n(Cc2cccs2)c2nc3ccccc3nc12,i,nt,0.5,i,104.8*,1.0,58.1
Cc1ccc(N2C(=O)NC(=O)/C(=C\C=C\c3ccco3)C2=O)cc1C,i,-3.7,nt,i,110.4*,nt,104.1*
Clc1ccc(CSC(Cn2ccnc2)c2ccc(Cl)cc2Cl)cc1 (stereo unspecified),i,-34.3,-4.0,i,108.0*,1.1,49.1
Cc1nc2c(=O)n(C)c(=O)nc-2n(C)n1,i,?,-9.0,i,nt,-5.9,nt
CN1/C(=C\C=C\C2=[N+](C)c3ccc4ccccc4c3C2(C)C)C(C)(C)c2ccccc21,nt,nt,-6.2,i,108.1*,-8.6,125.0*
Cc1nc(-c2ccc(-c3ccc(C(=O)N4CCc5cc6c(cc54)C4(CCN(C)CC4)CO6)cc3)c(C)c2)no1,nt,nt,nt,nt,17.1,nt,nt
Clc1ccc(COC(Cn2ccnc2)c2ccc(Cl)cc2Cl)cc1 (stereo unspecified),i,nt,-5.7,i,45.4,0.6,nt
C=CCC1([C@@H](C)CCC)C(=O)NC(=O)NC1=O,i,nt,2.7,nt,nt,1.2,nt
CN1C(=O)C(=Cc2ccc(N3CCOCC3)o2)C(=O)N(C)C1=S,i,7.3,1.6,i,3.2,0.3,nt
CCOC(=O)C(O)(c1ccc(NC(=O)c2ccc(Cl)c(Cl)c2)cc1)C(F)(F)F (stereo unspecified),i,-14.9,-0.6,i,2.6,2.2,nt
O=C1CC(=O)N(c2ccccc2)C(=O)N1c1ccccc1,i,nt,-3.9,i,nt,2.2,nt
C[C@H]1CC[C@@H]2[C@@H](C)[C@H]3[C@H](C[C@H]4[C@@H]5CC=C6C[C@@H](O[C@@H]7O[C@H](CO)[C@H](O)[C@H](O[C@@H]8O[C@H](CO)[C@@H](O)[C@H](O)[C@H]8O)[C@H]7O[C@@H]7O[C@@H](C)[C@H](O)[C@@H](O)[C@H]7O)CC[C@]6(C)[C@H]5CC[C@]34C)N2C1,i,7.5,1.5,i,106.4*,-0.4,-62.4
CN1CCN(c2ccc3ccccc3n2)CC1,nt,nt,nt,nt,5.5,nt,nt
NC1CC1c1ccccc1 (stereo unspecified),nt,nt,nt,nt,0.1,nt,nt
O=C1NC(=O)N(Cc2ccco2)C(=O)/C1=C/C=C/c1ccco1,i,9.3,-1.4,i,107.8*,0.1,139.8*
O=c1[nH]c(CN2CCNCC2)nc2ccccc12,i,17.7,-0.5,i,98.0*,0.5,-83.8
CCOc1ccccc1C1SCC(=O)Nc2c1c(=O)[nH]n2C(CC)CC (stereo unspecified),i,nt,-2.0,i,4.5,-2.9,nt
CCCCCCCn1c(=O)c(C(=O)Nc2cnccn2)c(O)c2ccccc21,i,6.2,-0.2,i,98.1*,19.4,116.5*
CC(C)(C)n1cccc1/C=C1\C(=O)NC(=O)N(c2ccccc2)C1=O,i,-7.8,1.0,i,-14.1,1.2,nt
CCOC(=O)c1c(C)n(Cc2ccco2)c2c1cc(O)c1ccccc12,i,-16.4,2.6,i,100.7*,1.5,-49.4
Cc1ccccc1NC(=O)NCCN1CC1,i,12.5,2.6,i,-1.1,3.0,nt
Cc1ccc(N2C(=O)NC(=O)/C(=C\C=C\c3ccco3)C2=O)cc1,i,-4.9,-1.4,i,106.2*,-1.1,131.9*

# Screens deposited in PubChem by several laboratories.
